Compound activity: PubChem BioAssay, several laboratories
Only some compounds are listed: those with a hit (about 2.2% of all), similar ones and a draw of the others.
PABP polyA inh: blocks human PABP binding to poly(A) RNA | calls only at 35 µM | AID 2014 | actives 1% (n = 290,000) | fluorescence polarization;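 further: calls also rest on retests at 20 µM and on dose response follow-up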
IMP-1 inhibitor: blocks Pseudomonas aeruginosa IMP-1 metallo-beta-lactamase | purified IMP-1, nitrocefin hydrolysis, epi-absorbance fluorescence | inhibition, % at 5.6 µM | actives 0.45% (n = 290,000);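 active means inhibition above the mean plus 3 SD of all compounds in the same screening run, cut at about 4.5% in these data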;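 further: 0% = IMP-1 with DMSO and 100% = DMSO wells lacking enzyme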
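assay system = purified recombinant IMP-1 metallo-beta-lactamase enzyme | schedule = 15 min preincubation plus 25 min reaction at 25 °C | signal = Epi-absorbance fluorescence, 480 nm excitation, 530 nm emission | read-out basis = percent inhibition from optical density relative to buffer-blank wells | controls = IMP-1 with DMSO as 0%, enzyme-free DMSO as 100%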
VIM-2 inhibitor: inhibitors of Pseudomonas aeruginosa VIM-2 metallo-beta-lactamase; purified VIM-2, nitrocefin hydrolysis, epi-absorbance fluorescence; actives 0.89% (n = 290,000); inhibition, % at 5.6 µM;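 active means inhibition above the mean of all tested compounds plus 3 SD, cutoff set per screening run, cut at about 7.5% in these data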;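 further: red hydrolysis product quenches plate fluorescence so inhibitors raise well fluorescence; 0% = enzyme with DMSO and 100% = DMSO without enzyme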
PABP1 MLLE inh: inhibitors of microRNA-mediated deadenylation, human PABP1 MLLE binding. P11940. GST-MLLE / FITC-PAM2 fluorescence polarization. inhibition, % at 20 µM. actives 0.36% (n = 360,000); in the data active means inhibition above about 35%, passing the limit was not always enough;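 further: plate controls were DMSO wells with GST-MLLE for no effect and wells lacking GST-MLLE protein for full effect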
eIF4H inh: inhibitors of RNA binding by human eIF4H; Q15056; eIF4H fluorescence polarization binding assay; inhibition, % at 35 µM; actives 0.94% (n = 290,000);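 further: calls also rest on retests at 20 µM and on dose response follow-up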
The depositor's hits bear a star; i = inactive; ? = inconclusive; . = not tested or not shown; + = active, no number; ! = not confirmed by another sample. Unless noted, how the calls were made is not given here.

SMILES | PABP polyA inh | IMP-1 inhibitor | VIM-2 inhibitor | PABP1 MLLE inh | eIF4H inh
Cc1cc(C)n2c(SCC(=O)Nc3ccccc3C#N)nnc2n1 | . | . | . | -4 | .
COc1ccc(NS(=O)(=O)c2cccc(C(=O)NNC(=O)c3ccc(Br)o3)c2)cc1 | . | . | . | -1 | .
COc1cc(/C=N\NC(=O)c2ccc(C)nc2)ccc1OC(=O)c1ccc2c(c1)OCO2 | i | -3 | -2 | -7 | -7
CC(C)OCCCn1c(-c2ccco2)nc2nc3ccccc3nc21 | i | -1 | 1 | -18 | ?
COC(=O)CSC1=C(C#N)C(=O)NC(c2ccccc2)S1 (stereo not drawn) | i | -2 | -1 | 42* | -5
N=c1c(C(=O)NCc2ccco2)cc2c(=O)n3ccccc3nc2n1C1CCCC1 | + | -2 | 3 | 32 | 78*
O=C(COC(=O)c1cc(S(=O)(=O)N2CCOCC2)ccc1F)NCCc1ccc(F)cc1 | . | . | . | 5 | .
O=[N+]([O-])c1cc(Br)cc(C=Nc2ccc3c(c2)OCO3)c1O | + | 0 | -3 | -6 | 69*
CC(C)(C)NC(=O)CN(C(=O)CCN1CCCc2ccccc21)C(C)(C)C | i | -7 | -2 | 54* | -16
CC1CN(CCCCOc2ccc(Cl)c3ccccc23)CC(C)O1 (stereo not drawn) | i | 4.5* | 1 | 0 | 5
CC(C)Nc1nc(Cl)nc(N(C#N)CN2C(=O)c3ccccc3S2(=O)=O)n1 | i | 6.9* | 4 | -18 | -6
N#C/C(=C(\O)Cc1ccccc1)c1nc2ccccc2[nH]1 | i | -4 | -5 | -2 | 2
O=C(COc1cc(F)ccc1[N+](=O)[O-])Nc1ccc(N2CCCCC2)cc1 | . | . | . | 6 | .
O=C(C1=C[C@@H]2[C@H]3C(=O)N(c4ccccc4Cl)C(=O)[C@H]3[C@@H](C(=O)c3ccc(Cl)cc3)N2C=C1)c1ccccc1 | i | 0 | -1 | . | 52*
COc1ccc(C(CC(=O)N2CCCC2)c2c(OC)cc(OC)c3c(-c4ccccc4)cc(=O)oc23)cc1 (stereo not drawn) | i | . | . | -1 | 87*
O=C(CSc1nnc(-c2ccco2)c(-c2ccco2)n1)Nc1ccccc1 | + | 1 | -2 | 16 | 96*
S=c1nc(C2CCCCC2)[nH]c2ccccc12 | i | -4 | -7 | -3 | 5
Cc1ccccc1NC(=O)/C(C#N)=C\c1cc(C)n(-c2ccc(C(=O)O)cc2)c1C | + | -1 | 0 | -14 | ?
CC1CCCCN1C(=O)COC(=O)c1cc([N+](=O)[O-])ccc1N (stereo not drawn) | . | . | . | -14 | .
COC(=O)c1ccc(Nc2cc(C)nc3ccc(C)cc23)cc1 | i | -2 | 5 | 4 | -6
COc1cc2c3c(c1)/C(=C1/SC(NC(C)=O)=NC1=O)C(=O)N3C(C)(C)C=C2C | i | 0 | 0 | 37* | 18
Cn1c(SCC(=O)NC2CC2)nnc1-c1ccc(Cl)cc1 | . | . | . | 5 | .
CCOC(=O)Cc1c(C)nc(N)[nH]c1=O | i | 0 | -3 | 17 | -2
Cc1cc(C=C2C(=O)c3ccccc3C2=O)c(C)n1-c1ccc(Cl)cc1 | i | -5 | -2 | -16 | 63*
CC(NC(=O)c1ccccc1F)c1nnc(SCC(=O)NC2=NCCS2)n1C (stereo not drawn) | + | -3 | -2 | -2 | 90*
SMILES | PABP polyA inh | IMP-1 inhibitor | VIM-2 inhibitor | PABP1 MLLE inh | eIF4H inh
O=C(c1ccco1)N1CCN(C2=NS(=O)(=O)c3ccccc32)CC1 | i | -2 | -1 | 4 | -12
O=C(O)c1ccc(N2C(=O)c3cccc4c(C(=O)O)ccc(c34)C2=O)cc1 | + | 1 | 1 | -17 | 96*
O=C(N/N=C/c1ccc(Cl)cc1Cl)c1ccc2nc[nH]c2c1 | . | 8.8* | -1 | 24 | .
O=C1/C(=C\c2ccc(O)c(O)c2)C(c2ccccc2)=NN1c1ccccc1 | + | -4 | -5 | -34 | 90
O=C(O)c1ccc2c(c1)C(=O)/C(=C/c1ccccc1)C2=O | i | 0 | -2 | 40* | 83
Cc1ccc(SCC(=O)Nc2ccc(-c3nnc(-c4ccco4)o3)cc2)cc1 | + | -1 | 0 | 9 | 58*
O=c1c2[nH]c3ccccc3c2ncn1CCCn1ccnc1 | i | -3 | 0 | -4 | 7
O=C(COc1ccc(Cl)cc1Cl)NCCN1CCCC1 | . | . | . | -9 | .
CCCCNCC(=O)Nc1ccc(NC(=O)CNCCCC)cc1 | i | -2 | -1 | 4 | -1
CN(CCO)C(=O)c1ccc(-c2nn(C)c(=O)c3ccccc23)cc1 | i | -3 | 3 | 9 | -8
CN(C)CCSc1nnc2[nH]c3ccccc3c2n1 | i | -1 | 10* | 33 | -3
COc1ccc(-c2cc(=O)c3c(OC)c(OC)c(OC)c(OC)c3o2)cc1OC | i | -1 | 10*! | 5 | 9
COc1cccc(NC(=O)CN(C)C(=O)c2cc(S(=O)(=O)Nc3ccccc3OC)ccc2C)c1 | . | . | . | 3 | .
CC(=O)c1sc2nc(-c3ccco3)ccc2c1N | + | 0 | 2 | 30 | 91*
COC(=O)[C@@]1(C)[C@H]2C(=O)N(Cc3ccccc3)C(=O)[C@H]2[C@H]2CN=C(SCC(=O)c3ccccc3)N21 | . | . | . | 43* | .
Cc1cc(C)nc(N(C#N)Cc2cccc(Cl)c2)n1 | i | -3 | -6 | -6 | -13
Nc1c(C(=O)O)sc2nc(-c3ccccc3)cc(-c3ccc(Cl)cc3)c12 | i | -4 | -3 | -2 | 12
CC(=O)Nc1ccc(C(=O)OCC(=O)N(C)C2CCCCC2)cc1 | i | -3 | -1 | 2 | +
CN(CCCNC(=O)c1cc2c(=O)[nH]c3ccccc3c2n1C)Cc1ccccc1 | i | -1 | 8.1* | 3 | 0
COc1ccc(C(=O)O)cc1S(=O)(=O)Nc1ccc(Oc2ccccc2)cc1 | . | . | . | -2 | .
COc1nc(NC(C)C)nc(N(C#N)CN2C(=O)c3ccccc3S2(=O)=O)n1 | i | 12* | 7 | 0 | 0
N#Cc1c(-c2ccco2)c2c([nH]c1=S)CCCC2 | i | . | . | -13 | 36
Cc1ccc(NC(=O)CN2C(=O)N/C(=C/c3cccn3-c3ccc(C(=O)O)cc3)C2=O)cc1 | i | -2 | 1 | -12 | 88
Cc1ccc(NC(=O)C2CCN(C(=O)OC(C)(C)C)CC2)cc1S(=O)(=O)N1CCCCC1 | . | . | . | -76 | .
CCOC(=O)c1ccc(N2CN(C3CCCCC3)CNC2=S)cc1 | i | 7.2* | 0 | 4 | 5
Cc1c(C(=O)OC2CCC(C)CC2)[nH]c2c1C(=O)CCC2 (stereo not drawn) | i | -3 | -6 | -1 | 75*
